Data: ChEMBL document CHEMBL4145447, “4-arylamidobenzyl substituted 5-bromomethylene-2(5H)-furanones for chronic bacterial infection” (Eur J Med Chem, 2018)
Blank lines part the entries; values can stand above or below the compound they belong to.

What was measured:
[1] = system: Pseudomonas aeruginosa PAO1; assay: Inhibition of Pseudomonas aeruginosa PAO1 GFP-fused quorum sensing rhlA at 10 uM measured every 15 mins up to 12 hrs by GFP reporter gene assay relative to control
Outline: (§1)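 GFP reporter strains of P. aeruginosa PAO1 (lasB-, rhlA- or pqsA-promoter fused to unstable gfp(ASV)) grown overnight in LB at 37 °C, 200 rpm, 18 h, then diluted 1:100. Culture mixed 1:1 with compound diluted in LB from 10 mM DMSO stock (0.1% DMSO final). Fluorescence (ex 485/em 528 nm) read every 15 min at 37 °C for ≥12 h.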

[2] = molecular target: Elastase (Pseudomonas aeruginosa (strain ATCC 15692 / PAO1 / 1C / PRS 101 / LMG12228)) (UniProt P14756); assay: Inhibition of Pseudomonas aeruginosa PAO1 GFP-fused quorum sensing lasB at 10 uM measured every 15 mins up to 12 hrs by GFP reporter gene assay relative to control; outline: as §1
[3] = system: RAW264.7; assay: Anti-inflammatory activity in mouse RAW264.7 cells assessed as inhibition of LPS-induced NO production at 10 uM preincubated for 2 hrs followed by LPS stimulation and measured after 48 hrs by Griess method relative to control; assay type: functional
Outline: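 RAW264.7 cells seeded at 5 × 10^4/well and cultured 18 h, then given 10 µM compound plus LPS 100 ng/mL for 48 h at 37 °C. Supernatant mixed 1:1 with Griess reagent (1% sulfanilamide, 0.1% naphthylethylenediamine in 5% phosphoric acid) for 10 min; nitrite read at OD540.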

[4] = molecular target: T1, Anthranilate--CoA ligase (Pseudomonas aeruginosa (strain ATCC 15692 / DSM 22644 / CIP 104116 /JCM 14847 / LMG 12228 / 1C / PRS 101 / PAO1)) (UniProt Q9I4X3); assay: Inhibition of Pseudomonas aeruginosa PAO1 GFP-fused quorum sensing pqsA at 10 uM measured every 15 mins up to 12 hrs by GFP reporter gene assay relative to control; outline: as §1
T1 sequence (whole entry): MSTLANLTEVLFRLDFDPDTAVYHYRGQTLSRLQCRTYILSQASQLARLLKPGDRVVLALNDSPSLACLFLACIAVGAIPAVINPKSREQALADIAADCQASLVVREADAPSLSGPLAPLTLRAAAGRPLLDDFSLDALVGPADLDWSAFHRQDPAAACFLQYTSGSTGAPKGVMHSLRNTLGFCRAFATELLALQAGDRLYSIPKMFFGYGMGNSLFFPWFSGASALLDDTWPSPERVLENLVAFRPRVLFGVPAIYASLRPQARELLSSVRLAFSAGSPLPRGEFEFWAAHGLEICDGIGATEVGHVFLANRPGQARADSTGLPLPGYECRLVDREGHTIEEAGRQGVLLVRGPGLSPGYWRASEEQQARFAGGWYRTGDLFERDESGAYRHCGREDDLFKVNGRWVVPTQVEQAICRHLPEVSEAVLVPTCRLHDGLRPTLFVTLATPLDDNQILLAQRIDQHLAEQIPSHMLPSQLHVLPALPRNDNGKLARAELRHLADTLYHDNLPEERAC

[5] = system: RAW264.7; assay: Anti-inflammatory activity in mouse RAW264.7 cells assessed as inhibition of LPS-induced TNF-alpha production by measuring TNF-alpha level at 10 uM preincubated for 2 hrs followed by LPS stimulation and measured after 12 hrs by ELISA (reference value: 21561.3 +/- 857 pg/ml); assay type: functional
[6] = system: RAW264.7; assay: Anti-inflammatory activity in mouse RAW264.7 cells assessed as inhibition of LPS-induced IL-6 production by measuring […] level at 10 uM preincubated for 2 hrs followed by LPS stimulation and measured after 12 hrs by ELISA (reference value: 175.2 +/- 10.2 pg/ml); assay type: functional
[7] = system: RAW264.7; assay: Anti-inflammatory activity in mouse RAW264.7 cells assessed as inhibition of LPS-induced IL-6 production by measuring IL-6 level at 10 uM preincubated for 2 hrs followed by LPS stimulation and measured after 24 hrs by ELISA (reference value: 407.6 +/- 16.7 pg/ml)
[8] = system: RAW264.7; assay: Anti-inflammatory activity in mouse RAW264.7 cells assessed as inhibition of LPS-induced TNF-alpha production by measuring TNF-alpha level at 10 uM preincubated for 2 hrs followed by LPS stimulation and measured after 6 hrs by ELISA (reference value: 11922 +/- 628.4 pg/ml); assay type: functional
[9] = system: RAW264.7; assay: Anti-inflammatory activity in mouse RAW264.7 cells assessed as inhibition of LPS-induced TNF-alpha production by measuring TNF-alpha level at 10 uM preincubated for 2 hrs followed by LPS stimulation and measured after 24 hrs by ELISA (reference value: 24216 +/- 498.7 pg/ml); assay type: functional
[10] = system: RAW264.7; assay: Anti-inflammatory activity in mouse RAW264.7 cells assessed as inhibition of LPS-induced IL-6 production by measuring […] level at 10 uM preincubated for 2 hrs followed by LPS stimulation and measured after 6 hrs by ELISA (reference value: 94.6 +/- 5.9 pg/ml); assay type: functional
[11] = Cytotoxicity against mouse RAW264.7 cells assessed as cell viability at 5 uM after 48 hrs by MTT assay relative to control; assay type: cell-based; conditions: read-out: Activity
Outline: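 MTT viability: RAW264.7 cells (4 × 10^4/well) in DMEM + 10% FBS exposed to compounds diluted in DMEM for 48 h. MTT 0.5 mg/mL added for 4 h in the dark, formazan dissolved in DMSO, read at 570 nm. Viability = treated/medium-only control × 100; three independent experiments.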

Chain of Elastase (Pseudomonas aeruginosa (strain ATCC 15692 / PAO1 / 1C / PRS 101 / LMG12228)) (P14756 198-498 limits assumed): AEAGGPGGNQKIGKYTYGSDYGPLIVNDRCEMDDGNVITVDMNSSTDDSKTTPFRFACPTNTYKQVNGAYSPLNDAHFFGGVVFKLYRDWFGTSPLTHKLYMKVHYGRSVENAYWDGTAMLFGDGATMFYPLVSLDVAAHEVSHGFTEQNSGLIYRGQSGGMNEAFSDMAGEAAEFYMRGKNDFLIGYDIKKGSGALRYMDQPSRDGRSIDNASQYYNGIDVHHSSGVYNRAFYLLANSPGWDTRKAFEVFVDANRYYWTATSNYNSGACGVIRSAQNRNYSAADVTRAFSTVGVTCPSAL

Compound: O=C(/C=C/c1ccccc1)Nc1ccc(CC2=CC(=O)OC2=C(Br)Br)cc1
inhibition [1]: 18.1%
inhibition [2]: 9.48%
inhibition at 10 µM [3]: 54.4%
inhibition [4]: 16.2%

Compound: O=C1C=C(Br)/C(=C/Br)O1
inhibition [1]: 24%
inhibition [2]: 21.4%
inhibition [4]: 20.2%

Compound: O=C(Cc1ccc(Br)cc1)Nc1ccc(CC2=CC(=O)OC2=C(Br)Br)cc1
inhibition [1]: 20%
inhibition [2]: 10.4%
inhibition at 10 µM [3]: 50.7%
inhibition [4]: 27.9%

Compound: COc1ccc2c(c1)c(CC(=O)O)c(C)n2C(=O)c1ccc(Cl)cc1 [INDOMETHACIN]
Activity [5]: 19664 pg/mL
Activity [6]: 120.7 pg/mL
Activity [7]: 286.6 pg/mL
Activity [8]: 10850 pg/mL
Activity [9]: 20772 pg/mL
Activity [10]: 59.6 pg/mL
inhibition at 10 µM [3]: 29.4%

Compound: COc1cc(CC(=O)Nc2ccc(CC3=CC(=O)OC3=C(Br)Br)cc2)cc(OC)c1OC
inhibition [1]: 7.66%
inhibition [2]: 9.79%
inhibition at 10 µM [3]: 21.2%
inhibition [4]: 19.5%

Compound: COc1ccc(CC(=O)Nc2ccc(CC3=CC(=O)OC3=C(Br)Br)cc2)cc1
inhibition [1]: 13.8%
inhibition [2]: 11.8%
inhibition at 10 µM [3]: 25.2%
inhibition [4]: 20.6%

Compound: O=C(Cc1ccc(F)cc1)Nc1ccc(CC2=CC(=O)OC2=C(Br)Br)cc1
inhibition [1]: 15.9%
inhibition [2]: 9.49%
inhibition at 10 µM [3]: 59.2%
inhibition [4]: 20%

Compound: O=C1C=C(Cc2ccc(NC(=O)c3ccccc3)cc2)C(=C(Br)Br)O1
inhibition [1]: 20.2%
inhibition [2]: 21.2%
inhibition at 10 µM [3]: 30.3%
inhibition [4]: 28.2%

Compound: Cc1ccc(CC(=O)Nc2ccc(CC3=CC(=O)OC3=C(Br)Br)cc2)cc1
inhibition [1]: 16.4%
inhibition [2]: 14.2%
inhibition at 10 µM [3]: 19%
inhibition [4]: 24.5%

Compound: COc1ccc(C=CC(=O)Nc2ccc(CC3=CC(=O)O/C3=C/Br)cc2)cc1
inhibition [1]: 10.6%
inhibition [2]: 12.2%
inhibition at 10 µM [3]: 61%
inhibition [4]: 24.3%

Compound: O=C(Nc1ccccc1)c1cc([N+](=O)[O-])ccc1Cl
viability at 48 h, 5 µM [11]: 99.1%

Compound: COc1ccc(/C=C/C(=O)Nc2ccc(CC3=CC(=O)OC3=C(Br)Br)cc2)cc1
inhibition [1]: 12.9%
inhibition [2]: 5.03%
inhibition at 10 µM [3]: 44.3%
inhibition [4]: 21.9%

Compound: O=C1C=C(Cc2ccc(NC(=O)c3ccco3)cc2)C(=C(Br)Br)O1
inhibition [1]: 23.6%
inhibition [2]: 22.9%
inhibition at 10 µM [3]: 44.5%
inhibition [4]: 34.6%

Compound: O=C1C=C(Cc2ccc(NC(=O)c3cccs3)cc2)C(=C(Br)Br)O1
inhibition [1]: 19.6%
inhibition [2]: 20%
inhibition at 10 µM [3]: 39.9%
inhibition [4]: 26.4%

Compound: O=C(CCc1ccccc1)Nc1ccc(CC2=CC(=O)OC2=C(Br)Br)cc1
inhibition [1]: 19.5%
inhibition [2]: 11%
inhibition at 10 µM [3]: 48.1%
inhibition [4]: 22.9%

Now from value to compound, other results behind:

inhibition [1]: 5.57%
inhibition [2]: 8.53%
inhibition [4]: 20.3%
Compound: COc1cc(CC(=O)Nc2ccc(CC3=CC(=O)OC3=CBr)cc2)cc(OC)c1OC
inhibition at 10 µM [3]: 34.3%

inhibition [1]: 19.2%
inhibition [2]: 19.2%
inhibition [4]: 24.8%
Compound: O=C(Cc1ccccc1)Nc1ccc(CC2=CC(=O)OC2=C(Br)Br)cc1
inhibition at 10 µM [3]: 44.1%

inhibition [1]: 15.2%
inhibition [2]: 16.9%
inhibition [4]: 17.6%
Compound: O=C(Cc1c(Cl)cccc1Cl)Nc1ccc(CC2=CC(=O)OC2=CBr)cc1
inhibition at 10 µM [3]: 66.6%

inhibition [1]: 19.2%
inhibition [2]: 19.1%
inhibition [4]: 19.3%
Compound: O=C(Cc1c(Cl)cccc1Cl)Nc1ccc(CC2=CC(=O)OC2=C(Br)Br)cc1
inhibition at 10 µM [3]: 53.5%

inhibition [1]: 11.8%
inhibition [2]: 14.8%
inhibition [4]: 26.4%
Compound: COc1ccc(CC(=O)Nc2ccc(CC3=CC(=O)OC3=CBr)cc2)cc1
inhibition at 10 µM [3]: 39.3%

inhibition [1]: 17.2%
inhibition [2]: 24.9%
inhibition [4]: 40.8%
Compound: O=C(Cc1ccc(Br)cc1)Nc1ccc(CC2=CC(=O)OC2=CBr)cc1
inhibition at 10 µM [3]: 64.9%

inhibition [1]: 23.9%
inhibition [2]: 10.2%
inhibition [4]: 20.3%
Compound: O=C1C=C(Cc2ccc(NC(=O)c3cccs3)cc2)C(=CBr)O1
inhibition at 10 µM [3]: 54.2%

inhibition [1]: 18.2%
inhibition [2]: 19%
inhibition [4]: 29.8%
Compound: Cc1ccc(CC(=O)Nc2ccc(CC3=CC(=O)OC3=CBr)cc2)cc1
inhibition at 10 µM [3]: 29.4%

inhibition [1]: 17.2%
inhibition [2]: 16.1%
inhibition [4]: 34.5%
Compound: O=C1C=C(Cc2ccc(NC(=O)c3ccccc3)cc2)C(=CBr)O1
inhibition at 10 µM [3]: 46.2%

inhibition [1]: 15.2%
inhibition [2]: 14.9%
inhibition [4]: 20.6%
Compound: O=C(CCc1ccccc1)Nc1ccc(CC2=CC(=O)OC2=CBr)cc1
inhibition at 10 µM [3]: 64.8%

inhibition [1]: 17.3%
inhibition [2]: 18%
inhibition [4]: 25.8%
Compound: O=C(Cc1ccccc1)Nc1ccc(CC2=CC(=O)OC2=CBr)cc1
inhibition at 10 µM [3]: 59.5%

inhibition [1]: 13.6%
inhibition [2]: 17.3%
inhibition [4]: 20.4%
Compound: O=C1C=C(Cc2ccc(NC(=O)c3ccco3)cc2)C(=CBr)O1
inhibition at 10 µM [3]: 59.9%
